In ChEMBL document CHEMBL2331169, “Search for α3β₂/₃γ2 subtype selective ligands that are stable on human liver microsomes” (Bioorg Med Chem, 2013):
Active and inactive are the calls of the source. The calls are words filed in the database; no cut-off is given here.

Experiments:
[1] = Metabolic stability in human liver microsomes assessed as compound remaining at 1 uM measured at 15 mins by LC-MS/MS analysis relative to control; assay type: ADME, Microsome; conditions: read-out: Stability
In short: (§1)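 Pooled human liver microsomes (150 donors, 0.5 mg protein/ml) with 2.5 mM NADPH and 3.3 mM MgCl2 in 100 mM phosphate pH 7.4, 0.1% DMSO final, 37 °C, reaction started with microsomes. Aliquots quenched in cold acetonitrile with internal standard; LC-MS/MS in positive-ion ESI MRM mode. Percent remaining is analyte/internal-standard peak-area ratio versus 0 min ×100; duplicates.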

[2] = Metabolic stability in human liver microsomes assessed as compound remaining at 10 uM measured at 30 mins by LC-MS/MS analysis relative to control; assay type: ADME, Microsome; conditions: read-out: Stability; in short: as §1
Rattus norvegicus [3] = test: Anxiolytic activity in rat assessed as increase in time spent in lighted area at 10 to 100 mg/kg, ip administered 20 mins prior to testing measured for 30 mins by light/dark cycle test relative to vehicle-treated control; assay type: functional, organism-based
[4] = target: Gamma-aminobutyric acid receptor subunit alpha-3 (Rattus norvegicus) (UniProt P20236); test: Agonist activity at rat GABAA alpha3beta3gamma2 receptor expressed in Xenopus oocytes assessed as stimulation of GABA-induced chloride current at 100 nM incubated 30 secs prior to GABA induction measured after 15 mins by two-electrode voltage clamp assay relative to control; assay type: cell-based; conditions: Oocyte
In short: (§2)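 Rat GABAA β3 and γ2 cDNAs plus α1, α2, α3 or α5 cDNA injected into Xenopus oocytes; follicle layers removed 36 h later. Two-electrode recording with […]-filled electrodes; oocytes perfused with Ringer (90 mM NaCl, 5 mM HEPES pH 7.4, 1 mM MgCl2, KCl, CaCl2) switched to GABA at EC3 with drug (0.1% DMSO final). Mean ± SEM, 3–4 oocytes, ≥2 batches.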

[5] = target: Gamma-aminobutyric acid receptor subunit alpha-3 (Rattus norvegicus) (UniProt P20236); test: Agonist activity at rat GABAA alpha3beta3gamma2 receptor expressed in Xenopus oocytes assessed as stimulation of GABA-induced chloride current at 1 uM incubated 30 secs prior to GABA induction measured after 15 mins by two-electrode voltage clamp assay relative to control; assay type: cell-based; conditions: Oocyte; in short: as §2
[6] = Metabolic stability in human liver microsomes assessed as compound remaining at 10 uM measured at 15 mins by LC-MS/MS analysis relative to control; assay type: ADME, Microsome; conditions: read-out: Stability; in short: as §1
[7] = target: T1, GABA-A receptor; alpha-1/beta-2/gamma-2 (Rattus norvegicus) (UniProt P18508+P62813+P63138); test: Agonist activity at rat GABAA alpha1beta3gamma2 receptor expressed in Xenopus oocytes assessed as stimulation of GABA-induced chloride current at 1 uM incubated 30 secs prior to GABA induction measured after 15 mins by two-electrode voltage clamp assay relative to control; assay type: cell-based; conditions: Oocyte; in short: as §2
[8] = target: T2, GABA A receptor alpha-5/beta-3/gamma-2 (Rattus norvegicus) (UniProt P18508+P19969+P63079); test: Agonist activity at rat GABAA alpha5beta3gamma2 receptor expressed in Xenopus oocytes assessed as stimulation of GABA-induced chloride current at 1 uM incubated 30 secs prior to GABA induction measured after 15 mins by two-electrode voltage clamp assay relative to control; assay type: cell-based; conditions: Oocyte; in short: as §2
Liver microsomes [9] = test: (§3) Metabolic stability in heat inactivated human liver microsomes assessed as compound remaining at 1 uM measured at 60 mins by LC-MS/MS analysis relative to control; assay type: ADME, Microsome; conditions: microsomes, 1 h, 1 µM
In short: (§4)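 Control incubation with heat-inactivated human liver microsomes (0.5 mg protein/ml) in 100 mM phosphate pH 7.4, 37 °C, sampled at 0 and 60 min. Samples quenched in acetonitrile with internal standard and analysed by LC-MS/MS. Percent remaining is the peak-area ratio relative to 0 min ×100; duplicates.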

[10] = target: T3, GABA A receptor alpha-2/beta-2/gamma-2 (Rattus norvegicus) (UniProt P18508+P23576+P63138); test: Agonist activity at rat GABAA alpha2beta3gamma2 receptor expressed in Xenopus oocytes assessed as stimulation of GABA-induced chloride current at 100 nM incubated 30 secs prior to GABA induction measured after 15 mins by two-electrode voltage clamp assay relative to control; assay type: cell-based; conditions: Oocyte; in short: as §2
[11] = target: T1, GABA-A receptor; alpha-1/beta-2/gamma-2 (Rattus norvegicus); test: Agonist activity at rat GABAA alpha1beta3gamma2 receptor expressed in Xenopus oocytes assessed as stimulation of GABA-induced chloride current at 100 nM incubated 30 secs prior to GABA induction measured after 15 mins by two-electrode voltage clamp assay relative to control; assay type: cell-based; conditions: Oocyte; in short: as §2
[12] = (§5) Metabolic stability in human liver microsomes assessed as compound remaining at 1 uM measured at 30 mins by LC-MS/MS analysis relative to control; assay type: ADME, Microsome; conditions: liver microsomes, read-out: Stability; in short: as §1
[13] = (§6) Metabolic stability in human liver microsomes assessed as compound remaining at 1 uM measured at 60 mins by LC-MS/MS analysis relative to control; assay type: ADME, Microsome; conditions: liver microsomes, read-out: Stability; in short: as §1
[14] = Metabolic stability in heat inactivated human liver microsomes assessed as compound remaining at 10 uM measured at 60 mins by LC-MS/MS analysis relative to control; assay type: ADME, Microsome; conditions: read-out: Stability; in short: as §4
[15] = target: T3, GABA A receptor alpha-2/beta-2/gamma-2 (Rattus norvegicus); test: Agonist activity at rat GABAA alpha2beta3gamma2 receptor expressed in Xenopus oocytes assessed as stimulation of GABA-induced chloride current at 1 uM incubated 30 secs prior to GABA induction measured after 15 mins by two-electrode voltage clamp assay relative to control; assay type: cell-based; conditions: Oocyte; in short: as §2
[16] = target: T2, GABA A receptor alpha-5/beta-3/gamma-2 (Rattus norvegicus); test: Agonist activity at rat GABAA alpha5beta3gamma2 receptor expressed in Xenopus oocytes assessed as stimulation of GABA-induced chloride current at 100 nM incubated 30 secs prior to GABA induction measured after 15 mins by two-electrode voltage clamp assay relative to control; assay type: cell-based; conditions: Oocyte; in short: as §2
[17] = Metabolic stability in human liver microsomes assessed as compound remaining at 10 uM measured at 60 mins by LC-MS/MS analysis relative to control; assay type: ADME, Microsome; conditions: read-out: Stability; in short: as §1
Rattus norvegicus [18] = test: Sedative activity in rat assessed as reduction of D-amphetamine sulfate-induced locomotion at 10 to 100 mg/kg, ip administered 20 mins prior to testing measured for 90 mins relative to vehicle-treated control; assay type: functional, organism-based
In short: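 Rats kept ≥10 days on a reversed light/dark cycle. Drug or saline (2 ml/kg) given i.p. 20 min before an open-field arena; spontaneous x–y locomotion recorded 30 min by beam breaks. D-amphetamine sulfate 0.5 mg/kg i.p. then given, and locomotion recorded a further 90 min.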

[19] = as §3; assay type: ADME, Microsome; conditions: heat-inactivated liver microsomes, read-out: Stability; in short: as §4
Liver microsomes [20] = test: as §5; assay type: ADME, Microsome; conditions: microsomes, 0.5 h, 1 µM; in short: as §1
Liver microsomes [21] = test: as §6; assay type: ADME, Microsome; conditions: microsomes, 1 h, 1 µM; in short: as §1

Chain of Gamma-aminobutyric acid receptor subunit alpha-3 (Rattus norvegicus) (P20236 whole entry, the tested form may be a part): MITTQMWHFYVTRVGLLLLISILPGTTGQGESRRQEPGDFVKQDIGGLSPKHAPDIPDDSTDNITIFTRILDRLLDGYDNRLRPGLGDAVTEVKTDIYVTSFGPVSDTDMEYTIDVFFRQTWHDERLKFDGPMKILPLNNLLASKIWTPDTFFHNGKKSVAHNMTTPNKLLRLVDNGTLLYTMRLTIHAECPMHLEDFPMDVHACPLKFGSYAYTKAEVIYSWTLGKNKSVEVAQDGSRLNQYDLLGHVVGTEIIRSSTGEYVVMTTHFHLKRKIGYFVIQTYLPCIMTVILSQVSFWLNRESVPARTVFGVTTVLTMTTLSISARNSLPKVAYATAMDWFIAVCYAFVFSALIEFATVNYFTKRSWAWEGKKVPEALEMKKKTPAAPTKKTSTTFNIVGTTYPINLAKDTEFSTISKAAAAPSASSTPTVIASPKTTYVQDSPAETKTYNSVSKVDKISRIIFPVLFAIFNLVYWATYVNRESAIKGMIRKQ

Row | SMILES | remaining at 0.25 h, 1 µM [1] | remaining at 0.5 h, 10 µM [2] | Activity [4] | Activity [5] | remaining at 0.25 h, 10 µM [6] | Activity [7] | Activity [8] | Activity [10] | Activity [11] | remaining at 0.5 h, 1 µM [12] | remaining at 1 h, 1 µM [13] | remaining at 1 h, 10 µM [14] | Activity [15] | Activity [16] | remaining at 1 h, 10 µM [17] | remaining at 1 h, 1 µM [19] | also measured
1 | C#Cc1ccc2c(c1)C(c1ccccc1)=NCc1c(-c3nc(C(C)C)no3)ncn1-2 | 100% | 108% | 195% | 381% | 109% | 150% | 291% | 160% | 107% | 110% | 90.8% | 119% | 281% | 175% | 96.6% |  | Activity (Rattus norvegicus [3]): Active; Stability (Liver microsomes [9]): 137.5%; Activity (Rattus norvegicus [18]): inactive
2 | C#Cc1ccc2c(c1)C(c1ccccn1)=NCc1c(-c3nc(C(C)C)no3)ncn1-2 | 97.8% | 99.3% | 143% | 375% | 106% | 178% | 252% | 139% | 117% | 98.7% | 89.5% | 91.7% | 236% | 130% | 95.1% | 113% | 
3 | C#Cc1ccc2c(c1)C(c1ccccn1)=NCc1c(C(=O)NC)ncn1-2 | 109% | 106% | 163% | 376% | 104% | 171% | 182% | 140% | 117% |  |  | 110% | 226% | 122% | 110% | 110% | Stability (Liver microsomes [20]): 126%; Stability (Liver microsomes [21]): 136.4%
4 | C#Cc1ccc2c(c1)C(c1ccccc1F)=NCc1c(C(=O)NC)ncn1-2 | 97.3% | 103% | 349% | 485% | 96.8% | 201% | 361% | 241% | 152% | 95.9% | 92.3% | 108% | 287% | 326% | 103% | 116% | 
5 | C#Cc1ccc2c(c1)C(c1ccccn1)=NCc1c(C(=O)OCC)ncn1-2 | 106% | 90.4% |  |  | 103% |  |  |  |  | 95.6% | 80.2% | 95.4% |  |  | 76.1% | 93.8% | 
6 | C#Cc1ccc2c(c1)C(c1ccccc1F)=NCc1c(-c3nc(C(C)C)no3)ncn1-2 |  |  | 226% | 460% |  | 234% | 331% | 154% | 140% |  |  |  | 225% | 239% |  |  | 
